Rows were chosen to be rich in hits. Some 3.8% of all compounds tested hit in one or more screens of this group.
FGF22 binding = shifts melting point of recombinant human FGF22; Q9HCT0; recombinant FGF22 thermal shift, SYPRO orange fluorescence; percent of sucrose octasulfate shift, DMSO zero; activity (Tm shift, normalised), % at 9.99 µM; hit rate 1.5% among 340,000; AID 651658;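 active means mean Tm shift, scaled 0 neutral to 100 positive control, at about 1.3% or above, every replicate too, limit read from the data; inconclusive means no clear call, values can overlap the other calls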
Target sequence (Q9HCT0 whole entry, looked up): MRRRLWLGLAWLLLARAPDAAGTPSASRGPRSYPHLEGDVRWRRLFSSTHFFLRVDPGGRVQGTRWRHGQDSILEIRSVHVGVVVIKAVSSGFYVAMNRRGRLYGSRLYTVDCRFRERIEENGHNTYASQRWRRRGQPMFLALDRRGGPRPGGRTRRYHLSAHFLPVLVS
ARNT TACC3 PPI = disrupts binding between human ARNT and TACC3 | AlphaScreen His-ARNT PAS-B/GST-TACC3 binding, luminescence; TACC3 fragment carries E629A point mutation | inhibition, % at 9.99 µM | hit rate 0.66% among 390,000 | AID 623870;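 active means mean inhibition of replicates at least 50% and at least half of replicates each reaching 50%; inconclusive means half or more replicates reach 50% but mean below 50%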;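 further: 0% = complete ARNT plus TACC3 wells and 100% = ARNT alone without TACC3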
FN deposition inh = fibronectin deposition inhibition; inhibition, % at 12.6 µM; AH1F fibroblasts, Alexa488-fibronectin deposition fluorescence, overnight; hit rate 0.086% among 350,000; AID 743247;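 active means mean inhibition across replicates of 30% or more, regardless of how many single replicates reach that level; inconclusive means mean under 30% yet at least half of replicates reach 30%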;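 further: positive control wells lacked labelled fibronectin entirely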
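Test system: AH1F fibroblast monolayer depositing Alexa488-labelled fibronectin into matrix. Input: 10000 cells per well. Technique: fluorescence, ex 485 nm, em 525 nm. Buffer or medium: DMEM plus 2% serum, read in PBS. Timing: 1 h cell adhesion before compound, then overnight fibronectin incubation. Compound: single dose, pinned. Read-out basis: inhibition from reduced deposited-fibronectin fluorescence.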
XiGFP reactiv = X-chromosome reactivation activator; XiGFP mouse fibroblasts, % GFP-positive cells imaging, 3 d; cells co-treated with 5-aza-dC sensitizer; scaled so ellipticine positive control = 100%; activation, % at 7.58 µM; hit rate 0.055% among 360,000; AID 743238;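 active means mean normalized replicate activation at least 10% and every replicate at or above 10%; inconclusive means only one of the two criteria met; inactive means mean below 10% and not all replicates reach 10%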;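 further: 0% = median of on-plate neutral control wells and 100% = ellipticine 6 µM median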
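assay system = SV40-immortalized XiGFP fibroblast cells, line 68-5-11 | buffer or medium = DMEM plus 5-aza-dC sensitizer | doses = single-point pinned compound dosing | times = 3-day compound exposure, then 15 min fixation at room temperature | benchmarks = positive control ellipticine, 6 µM final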
SIRT5 inh = sirtuin-5 (human) deacylase inhibition; Q9NXA8; Purified SirT5, succinyl-peptide AMC, trypsin-coupled fluorescence; inhibition, % at 15 µM; hit rate 1.1% among 330,000; AID 652115; in the data active means inhibition above about 15%; inconclusive means no clear call, values can overlap the other calls
Target sequence (Q9NXA8 whole entry, looked up): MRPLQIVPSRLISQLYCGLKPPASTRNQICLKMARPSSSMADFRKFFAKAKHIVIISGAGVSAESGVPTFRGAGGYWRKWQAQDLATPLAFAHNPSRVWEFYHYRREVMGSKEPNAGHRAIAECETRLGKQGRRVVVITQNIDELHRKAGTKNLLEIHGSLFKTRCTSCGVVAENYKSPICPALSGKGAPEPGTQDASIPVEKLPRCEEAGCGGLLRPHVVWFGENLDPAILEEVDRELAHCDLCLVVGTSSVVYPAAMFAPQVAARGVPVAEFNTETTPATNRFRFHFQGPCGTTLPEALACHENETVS
DENV2 CPE rescue = inhibitors of DENV2 cytopathic effect | DENV2-infected cells, cytopathic effect rescue, plate reader | CPE inhibition, % at 9.99 µM | hit rate 1.7% among 350,000; in the data active means CPE inhibition above about 20%, passing the limit was not always enough; inconclusive means no clear call, values can overlap the other calls; tested in BHK-21 cells;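 further: 0% = median of neutral control wells and 100% = median of positive control wells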
* hit, by the source's call; ? = inconclusive; . = no result given; ! = not confirmed by another sample.

SMILES | FGF22 binding | ARNT TACC3 PPI | FN deposition inh | XiGFP reactiv | SIRT5 inh | DENV2 CPE rescue
C[C@H](CO)N1C[C@H](C)[C@@H](CN(C)C(=O)NC2CCCCC2)Oc2ccc(NS(C)(=O)=O)cc2C1=O | -0.1 | -2.7 | 3.1 | -1.1 | 0.3 | 28.9*!
COc1ccc(-c2ccc([C@H]3[C@H]4CN(C(=O)NC(C)C)CCCCN4[C@H]3CO)cc2)cc1 | . | 5.2 | . | 0.0 | . | .
CCCNC(=O)N1[C@H](CO)[C@H](c2ccccc2)[C@@H]1CNC(=O)C1CCCC1 | . | . | -7.8 | 0.0 | -0.6 | 22.1*
COc1cc(NC(=O)CSc2c3c(nc4ccccc24)CCC3)cc(OC)c1OC | 0.1 | -0.5 | 1.9 | 0.0 | 3.1 | 70.4*
CCOC(=O)C1=C(N)OC2=C(C(=O)CC(C)(C)C2)C1c1ccc(CC)s1 (configuration not stated) | 0.1 | -9.5 | -6.1 | 0.0 | -0.5 | 1.2
O=S(=O)(Nc1cccc(-n2cnnn2)c1)c1ccc(Cl)nc1 | -0.1 | 3.0 | 1.6 | 0.0 | 2.4 | 1.9
C[C@@H]1CN([C@@H](C)CO)C(=O)Cc2cc(NS(=O)(=O)c3ccc(Cl)cc3)ccc2O[C@H]1CN(C)Cc1ccc(Cl)c(Cl)c1 | 0.1 | 0.1 | 7.5 | 0.0 | 25.7* | 0.8
C[C@@H]1CN([C@H](C)CO)C(=O)c2cc(NC(=O)Nc3ccc(C(F)(F)F)cc3)ccc2O[C@@H](C)CCCCO[C@@H]1CN(C)Cc1ccc(C(=O)O)cc1 | . | 10.2 | . | -0.6 | -3.4 | 11.7
CN(C)c1ccc(N2CC(C)(C)C2=O)cc1 | 41.8 | 8.6 | -3.2 | 0.1 | -10.3 | -4.6
C[C@H](CO)N1C[C@H](C)[C@H](CN(C)S(=O)(=O)c2cccs2)OCCCC[C@H](C)Oc2ccc(NC(=O)c3ccccc3)cc2C1=O | -0.2 | 1.9 | . | 0.1 | . | 2.8
O=C(Nc1ccccc1)Nc1cc(OCC(F)(F)F)cc(OCC(F)(F)F)c1 | 43.6* | . | 5.0 | -0.1 | 1.1 | -5.4
O=C(C[C@@H]1C=C[C@@H](NC(=O)CN2CCOCC2)[C@@H](CO)O1)NCCc1ccccc1 | -0.1 | . | . | -0.3 | -0.7 | -3.2
CC(/C=N/Nc1ncc(C)c(=O)[nH]1)=C\c1ccccc1 | . | 8.8 | -0.1 | 0.1 | . | .
Nc1nc(NC(=O)Cc2ccccc2)nn1-c1ccccc1 | . | 47.6* | . | . | . | .
CN1c2ccc(-c3ccc(F)cc3)cc2[C@@H]2[C@@H](CCN2C(=O)Nc2cc(F)ccc2F)[C@@H]1CO | 0.0 | -3.1 | -69.1 | 0.0 | 0.5 | -21.9
CC(=O)N(C)C[C@@H]1Oc2ncc(C3=CCCC3)cc2C(=O)N([C@H](C)CO)C[C@H]1C | -0.2 | 11.2 | -3.6 | 0.3 | -0.1 | -10.6
Cc1ccc(S(=O)(=O)N[C@H]2CC[C@H](CC(=O)NCCCN(C)C)O[C@@H]2CO)cc1 | -0.1 | -5.5 | . | 0.9 | -8.8 | -3.2
Cc1ccccc1-c1cnc2c(c1)C(=O)N([C@H](C)CO)C[C@@H](C)[C@H](CN(C)Cc1cncnc1)O2 | . | . | . | -1.2 | . | .
Cc1ccc(S(=O)(=O)N(C)CCN(C)S(=O)(=O)c2ccc(C)cc2)cc1 | 43.2* | -5.1 | 7.8 | 0.0 | . | -4.4
O=C(Nc1nnc(Cc2ccccc2F)s1)c1ccccc1Cl | 0.0 | -14.2 | 1.6 | 0.0 | -2.8 | 78.0*
FC(F)(F)c1ccc(Cl)c(NC(=S)N/N=C/c2ccccc2Cl)c1 | 0.0 | . | -1.5 | 0.0 | 27.6* | -5.5
CN(CCO)c1ccc(C=NNc2ccc([N+](=O)[O-])cc2S(=O)(=O)Nc2ccccc2C(=O)O)cc1 | . | . | 0.0 | -0.1 | 21.8* | -10.2
CCOC(=O)c1ccc(NC(=O)C2CC(=O)N=C(N)S2)cc1 (configuration not stated) | 43.3* | 1.6 | 0.3 | 0.5 | 0.9 | -1.9
COc1ccc(C(=O)C[C@@H]2OC[C@H](C)N2S(=O)(=O)c2ccc(C)cc2)cc1OC | 0.0 | . | -2.2 | -0.1 | 0.0 | 56.9*
O=C(c1ccc2c(c1)N(Cc1ccccc1)CCS2)N1CCOCC1 | -0.1 | -1.1 | -8.8 | 0.0 | -0.9 | -3.6
COCC(=O)Nc1ccc2c(c1)C(=O)N(C)C[C@H](OC)[C@@H](C)CN(CCC(F)(F)F)[C@H](C)CO2 | -0.4 | -9.7 | 6.1 | -0.1 | -4.7 | -0.1
COCCOC(=O)N1C(=O)[C@@]2(c3cc(C#CC4(O)CCCCCC4)ccc31)[C@H](C(=O)N1CCN(c3ncccn3)CC1)[C@H]1C(=O)O[C@H](c3ccccc3)[C@H](c3ccccc3)N1[C@@H]2c1ccccc1OCCO | -0.5 | -6.4 | . | . | -0.8 | -5.8

Source: PubChem (Broad Institute)
